Test results from ChEMBL document CHEMBL4513216, “Probing the Open Global Health Chemical Diversity Library for Multistage-Active Starting Points for Next-Generation Antimalarials” (ACS Infect Dis, 2020).

Assay: Toxicity liver stage against HepG2, at 10uM
Format: cell-based
Parameters: test concentration 10 uM, cell line HepG2-A16-CD81EGFP
Conditions: human, HepG2-A16-CD81EGFP cells; read-out: INHIBITION
How it was run: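 Uninfected HepG2-A16-CD81EGFP cells, 3 × 10^3 per well, 1536-well, plated on prespotted compound at 10 μM final, parasite-free screening media added to match infected plates; puromycin 10 μM positive, DMSO 0.5% negative; run in parallel with 48 h PbLuc assay at 37 °C, 5% CO2; viability by CellTiter-Glo luminescence, normalized to controls.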

Point of comparison: `O=C(c1ccncc1)N1CCCC1c1cccc(Br)c1` (configuration not stated), cytotoxicity at 10 µM 16.9%. Against it:
- CN1C[C@H]2CN(Cc3cccc(OC(F)(F)F)c3)CCN2C1=O — lower, 4.85%
- CN(C)C[C@H]1O[C@H](Cc2cc(-c3ccccn3)on2)CC[C@@H]1O — lower, -3.15%
- CC1=C(c2ccc(C)cc2)S(=O)(=O)N=C1N1CCc2ccccc21 — lower, -7.12%
- COc1ccc(-c2cc(C(=O)NCCC(C)C)n(C)n2)cc1 — lower, 0%
- COCCn1ccc2c(NC(=O)c3n[nH]c4c3CCCC4)cccc21 — lower, 10.3%
- NC(=O)Cn1c(CO)cnc1SCC(=O)NCc1ccccc1 — lower, 0.252%
- COC1COC2(CCN(Cc3ccco3)CC2)C1 (configuration not stated) — lower, 8.62%
- CCOc1cccc2c1OCC(=O)N(c1ccc3c(c1)OCO3)C2 — higher, 17.1%
- CC(C)(C)c1csc(CCNC(=O)C(c2ccccc2)n2cnnn2)n1 (configuration not stated) — lower, 6.53%
- CCOc1ccc(-n2nnc(C(=O)O)c2-c2ccncc2)cc1 — lower, -4.14%
- c1cnc(NCc2noc3c2CN(C2CCOCC2)CC3)nc1 — lower, -6.23%
- C/N=C1/c2cc3cc(OC)ccc3n2CCN1C — lower, 3.34%
- Cc1cc2c(cc1Cl)C=CC1(CCN(CC(=O)N3CCOCC3)CC1)O2 — lower, -1.7%
- COc1cccc([C@@]2(O)CC[C@@H]3CN(C(=O)c4c[nH]nc4C)C[C@@H]32)c1 — lower, 2.67%
- COCCC(=O)N1CCC2(CC1)CN(C(C)=O)Cc1ccccc1O2 — lower, 0.245%
- COCC(=O)N1CCC2(CC1)CN(S(C)(=O)=O)Cc1ccccc1O2 — lower, 7.3%
- O=S(=O)(Nc1ccc(N2CCOCC2)cn1)c1cccc(F)c1 — lower, -9.68%
- COc1c(F)cc(NCC(=O)NC(C)(C#N)C2CC2)cc1F (configuration not stated) — lower, -3.82%
- O=C(c1ccc(Cl)cn1)N1CCC(COCc2ccccc2)C1 (configuration not stated) — lower, 5.88%
- Cc1cc(NC(=O)CNc2ccc(Br)cc2F)on1 — lower, -28.1%
- O=C(CC1OCCc2ccsc21)NCC1CC1 (configuration not stated) — lower, 7.18%
- CN(Cc1ccc2c(c1)OCO2)Cc1nc(-c2ccco2)no1 — lower, -1.64%
- Cn1ncnc1CCNC(=O)c1cc(Cl)c(Cl)n1C — lower, -5.12%
- COc1ccc(S(=O)(=O)N2CCC(OCc3ccccn3)C2)cc1Br (configuration not stated) — lower, 2.24%
- CC(C)Oc1ccc(CNC(=O)c2cc(C(N)=O)cs2)cc1F — lower, 12.6%
- CCOc1ccccc1C(CC(=O)N(C)C)NC(C)=O (configuration not stated) — lower, -4.67%
- CNS(=O)(=O)c1ccc(CNC(=O)c2ccccn2)cc1 — lower, 10.2%
- Cc1cccc(C2(C(=O)NCC(C)CN3CCCC3=O)CC2)c1 (configuration not stated) — lower, -0.89%
- CC(C)COC(C)C(=O)N1CCCC1 (configuration not stated) — lower, 2.77%
- CNC(=O)CN1CCCC1c1ccccc1Br (configuration not stated) — lower, -2.22%
- Cc1cc(NC(C)C(=O)NCC(F)(F)F)nc(-c2ccncc2)n1 (configuration not stated) — lower, 4.96%
- CNC(=O)C1CCCN(C(=O)C2CCC2)C1 (configuration not stated) — lower, -4.47%
- Cc1csc(CNc2cnn(CC(F)(F)F)c2)n1 — lower, 5.19%
- O=C1CCN(C(=O)c2ncoc2-c2ccco2)c2ncccc2N1 — lower, -3.58%
- CSCCC(C)NC(=O)N1CCSC(C)(C)C1 (configuration not stated) — lower, 5.89%
- CN(C)C(=O)N1CCN(C(=O)c2ccn3cncc3c2)CC1 — lower, -9.96%
- FC(F)(F)c1cc(NCCCn2cccn2)nc(-c2cccnc2)n1 — lower, 8.06%
- Cn1ccnc(Sc2cccc(C#N)c2)c1=O — lower, 4.64%
- CC(NCc1ccc(Cl)o1)c1nnc2n1CCCC2 (configuration not stated) — lower, -15.9%
- CNC(=O)NC(=O)CN1CCC(c2c[nH]c3ccc(OC)cc23)CC1 — higher, 21.4%
- Cc1ccccc1C(=O)NCc1ccc(N2CCNC(=O)C2)cc1 — lower, -9.67%
- CN(CC(N)=O)S(=O)(=O)c1ccc(F)cc1Cl — lower, -11.9%
- COCC(=O)N(C)Cc1cccc(Cl)c1 — lower, -10.8%
- COc1ccc(CNC(=O)NC2CCC(O)CC2)c(C(F)(F)F)c1 (configuration not stated) — lower, -12%
- CCC(=O)N1CCN(C(=O)c2cn3ccsc3n2)[C@H]2CS(=O)(=O)C[C@H]21 — lower, 4.95%
- CN(Cc1cc(C2CC2)[nH]n1)C(=O)c1cnn2ccn(C)c12 — lower, -3.67%
- CCC(CO)N(Cc1ccc(C(=O)O)cc1)Cc1ccsc1 (configuration not stated) — lower, 2.17%
- Cc1nc2c(c(=O)[nH]1)CCN(C(=O)c1[nH]nc3c1CC(C)CC3)C2 (configuration not stated) — lower, 13.4%
- CCc1cnc(C)nc1NC1CC(=O)N(CC)C1 (configuration not stated) — lower, 1.07%
- CSCCC(O)C(=O)N1CCC(OCc2cccnc2)CC1 (configuration not stated) — lower, 3.96%
- COc1ccc2c(c1)OCC(Cc1ccc(N(C)C)nc1)C2 (configuration not stated) — lower, 2.77%
- Cc1cc(N2CCN(C(=O)Cc3c(C)nc(C)[nH]c3=O)CC2)cc(C)n1 — lower, 9.66%
- O=C(Cc1ccc(CO)cc1)N1CCN(c2ccccc2Cl)C(=O)C1 — lower, 6.39%
- CCc1ccc2ncn(Cc3ncc[nH]3)c(=O)c2c1 — lower, 11.1%
- Cc1ccc2c(c1)SCC(=O)N2Cc1noc(C2CCCO2)n1 (configuration not stated) — lower, -0.0938%
- CC(C)=CCC1(C(=O)O)CCCN(c2ccnc(N)n2)C1 (configuration not stated) — lower, -13.7%
- CN(C)c1ccccc1C(=O)N1C[C@@H](CN2CCC(O)CC2)[C@@H](CO)C1 — lower, 3.11%
- CCC1CN(C(=O)c2ccccc2N(C)C)CCN1C(C)C (configuration not stated) — lower, -0.238%
- CCc1[nH]c2c(CNC(=O)C3CCN(C)C3)cc(C)cc2c1C (configuration not stated) — lower, -7.71%
- CC(NCc1cc(O)c2cccc(F)c2n1)c1ccc(S(C)(=O)=O)cc1 (configuration not stated) — lower, 4.03%
- c1cn(CC2CCOCC2)c(-c2cc(CN3CCCC3)cs2)n1 — lower, -2.96%
- O=C1CCOCCN1Cc1ccc(C(F)(F)F)c(F)c1 — lower, -7.63%
- COCCc1noc(CN(C)C(=O)C2COc3ccccc3C2)n1 (configuration not stated) — lower, 8.63%
- CCc1cc(N(C)CCC(O)c2ccccc2)n2nccc2n1 (configuration not stated) — lower, -1.14%
- CN(C)CCN1CC(C(=O)N2CCC(c3cc(=O)[nH]cn3)CC2)CC1=O (configuration not stated) — lower, -2.34%
- CS(=O)(=O)N[C@H]1CN(CCOCc2ccccc2)C[C@@H]1C1CC1 — lower, -1.1%
- Clc1cc(NCc2nccs2)nc2[nH]ccc12 — lower, 6.58%
- CCCc1ccc(OC23CCCN(CC2)C3)c(OC)c1 (configuration not stated) — lower, -17.3%
- C[C@@H]1CN(Cc2c[nH]c(CC3CCCC3)n2)CC[C@]1(C)O — lower, 3.69%
- CCn1c(CN2CCCC2)nnc1C1CCN(Cc2cccnc2)CC1 — lower, 3.33%
- Cc1cc(-c2nn(C)c(Cl)c2CN2CCOCC2CC(N)=O)no1 (configuration not stated) — lower, 3.3%
- Cc1ccccc1-c1cccc(CN2C[C@H]3C(=O)NC[C@@]3(C(=O)O)C2)c1 — lower, -0.147%
- CCN(Cc1ccncc1)C(=O)CCn1c(C)cc2ccccc21 — lower, -3.38%
- O=S1(=O)COCCN1Cc1cccc(Cl)c1 — lower, -11.4%
- Cn1cccc1C(=O)N1CCCN(CCCc2ccccc2)CC1 — lower, -16.4%
- CCC1CN(C(=O)c2ccc(=O)[nH]c2)CCC(=O)N1Cc1ccccc1 (configuration not stated) — lower, -17.6%
- Cc1nn(C)cc1-c1cc(C(F)(F)F)c2c(C)nn(CC(=O)O)c2n1 — lower, -4.79%
- Cc1nc(CNC(=O)N(C)Cc2cnn(C)c2)cs1 — lower, -14.3%
- CN(Cc1ccccc1)CC(O)Cn1cnc2ccc(Br)cc2c1=O (configuration not stated) — lower, -9.04%
- Cc1nnc2n1CCN(C(C(=O)NC(C)C)c1ccccc1)C2 (configuration not stated) — lower, -5.92%
- O=C(Nc1nccs1)NC1CCN(Cc2ccccc2)CC1 — lower, -7.07%
- Cc1nc(C(=O)N2CCCN(Cc3cnn(C)c3)CC2)ccc1C#N — lower, -0.514%
- Cc1nc(C2CCCN2C(=O)c2csc3c2CCCC3)no1 (configuration not stated) — lower, -10.3%
- Cc1cc(C2CCCN2C(=O)c2cc3c(s2)CCC3)no1 (configuration not stated) — lower, -11%
- COc1cccc(C2CCCN2CCCNS(C)(=O)=O)c1 (configuration not stated) — lower, -2%
- Cc1nc(C)n(CC2CCCN2Cc2cn3cc(Cl)ccc3n2)n1 (configuration not stated) — lower, -16.7%
- COc1ccc(S(=O)(=O)N2CCc3ccc(F)cc32)cc1C(=O)O — lower, -11.4%
- Cc1cccc(CNC(C)c2ccc(OCC(=O)NC3CC3)cc2)c1 (configuration not stated) — lower, -10%
- c1ccc(-n2ccc(CN3CCCC(Cn4cncn4)C3)n2)cc1 (configuration not stated) — lower, -16%
- Cc1ccc(-c2nc(CN3CCN(CC(=O)N(C)C)CC3)cs2)o1 — lower, -22%
- CC(C)OCc1ccc(CNC(=O)CC(F)(F)F)cc1 — lower, -2.26%
- CCCc1nc(CN2CCOC(Cn3cncn3)C2)no1 (configuration not stated) — lower, -7.03%
- Cc1ccccc1Cc1cnc(NC(=O)C2CNC(=O)N2)s1 (configuration not stated) — lower, -3.37%
- O=C(COc1ccc2c(c1)CCC2)N1CCOCC1c1ncon1 (configuration not stated) — lower, -10.2%
- O=C(NCCNc1ccccn1)N1CCSCC1 — lower, -9.58%
- CS(=O)(=O)NCC1CCCN(C(=O)c2ccc(Cl)o2)C1 (configuration not stated) — lower, -10.2%
- O=C(COCC1CC1)N1CCCC(n2ccnc2)C1 (configuration not stated) — lower, 0.0481%
- CNS(=O)(=O)c1cccc(CNC(=O)c2c(C)nn(C)c2C)c1 — lower, 9.26%
- COc1ccccc1OCCC(=O)N1CCCC1Cn1cc(C)cn1 (configuration not stated) — lower, 6.02%
- c1cnnc(N2CCCC(NCc3ccc(-n4ccnc4)cc3)C2)c1 (configuration not stated) — lower, 0.866%
- CCOc1ccc(CC(=O)N2CCN(c3nccn3C)CC2)cc1 — lower, 6.85%
- CCCC(=O)N(C)Cc1nc(N2CCCC2)ncc1-c1ccncc1 — lower, 9.76%
- Cc1ccc(CN2C(=O)CCC23CCC(NCC2CCOC2)CC3)cc1 (configuration not stated) — lower, -4.75%
- CN(CCO)CC1COCCN1C(=O)C1(c2cccs2)CCCC1 (configuration not stated) — lower, -9.06%
- COCc1cncc2c1CCN(C(=O)c1cccc(C#N)c1)C2 — lower, -98.2%
- CC(C)C(=O)N1CC[C@H]2N(C)CC[C@@]2(C(=O)N2CCOCC2)CC1 — lower, -0.449%
- CC(C)NC(=O)[C@@H]1C[C@H]2NCC[C@H]2O1 — lower, -96.9%
- c1ccc(CN2C[C@@H]3CCCO[C@@H]3[C@H](Nc3ccccn3)C2)nc1 — lower, -7.39%
- Cc1nc(CN2C(=O)COC3(CCN(Cc4nccs4)CC3)C2C)cs1 (configuration not stated) — lower, -10.4%
- CCOC(=O)[C@]12CCCN(Cc3nccs3)C[C@H]1CN(CCN(C)C)C2 — lower, -9.82%
- Cc1ccoc1C1=NNC(=CN2CCn3c(nnc3C(C)C)C2)O1 — lower, -13.1%
